This note sets out measurements from ChEMBL document CHEMBL1671666, “Anti-human immunodeficiency virus activity, cross-resistance, cytotoxicity, and intracellular pharmacology of the 3'-azido-2',3'-dideoxypurine nucleosides” (Antimicrob Agents Chemother, 2009).

Where only a bound is given, the exact number is not on record here.

In data set [1] the test system is Human immunodeficiency virus 1. Kind of data set: Antiviral activity against HIV1 harboring reverse transcriptase M184V mutant infected in human HeLa P4/R5 cells assessed as inhibition of viral replication. The settings on record: Human immunodeficiency virus 1, HeLa. In kind it is functional, organism-based. The gist of the method:
(§1)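 Single-replication-cycle assay in P4/R5 cells: HeLa stably carrying a Tat-activated β-galactosidase gene under an HIV LTR promoter, grown in phenol red-free DMEM with 10% FBS and 0.5 μg/ml puromycin. Virus stocks were titred in P4/R5 cells by threefold endpoint dilution (Reed–Muench).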

For data set [2], the system named is mitochondrial DNA. In words: Mitochondrial toxicity in human HepG2 cells assessed as percent inhibition of mitochondrial DNA at 10 uM after 14 days by real-time PCR. In kind it is cell-based. A digest of the protocol: (§2)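 Low-passage HepG2 cells seeded at 5,000 cells/well on collagen-coated plates and cultured 14 days with 10 or 100 μM NRTI. mtDNA and β-actin DNA quantified by real-time PCR in duplicate; mtDNA normalized to β-actin and expressed relative to untreated cells. At least two independent experiments; ranges given.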
In general terms: Real-time PCR tracks product formation cycle by cycle.

Data set [3] deals with beta-actin DNA. In words: Mitochondrial toxicity in human HepG2 cells assessed as percent inhibition of beta-actin DNA at 100 uM after 14 days by real-time PCR. In kind it is cell-based. The gist of the method:
as §2

Data set [4] concerns Human immunodeficiency virus 1. Kind of data set: Antiviral activity against HIV1 infected in human HeLa P4/R5 cells assessed as inhibition of viral replication. In kind it is functional, organism-based. As to conditions: Human immunodeficiency virus 1, HeLa. The gist of the method:
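Single-cycle assay in P4/R5 HeLa cells carrying an HIV LTR-driven, Tat-activated β-galactosidase gene. Cells kept in phenol red-free DMEM with 10% FBS and 0.5 μg/ml puromycin. Virus stock titred on these cells by threefold endpoint dilution (Reed-Muench). At least three independent experiments.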

The test system of data set [5] is mitochondrial DNA. Kind of data set: Mitochondrial toxicity in human HepG2 cells assessed as percent inhibition of mitochondrial DNA at 100 uM after 14 days by real-time PCR. The data set is classed as cell-based. The gist of the method: as §2
Data set [6] relates to beta-actin DNA. In words: Mitochondrial toxicity in human HepG2 cells assessed as percent inhibition of beta-actin DNA at 10 uM after 14 days by real-time PCR. The data set is classed as cell-based. The gist of the method:
as §2

The subject of data set [7] is Human immunodeficiency virus 1. In words: Ratio of IC50 for HIV1 harboring reverse transcriptase K65R mutant infected in human HeLa P4/R5 cells to wild type HIV1 infected in human HeLa P4/R5 cells. The data set is classed as functional. The gist of the method:
as §1

Data set [8] has as its system Human immunodeficiency virus 1. In words: Antiviral activity against HIV1 harboring reverse transcriptase K65R mutant infected in human HeLa P4/R5 cells assessed as inhibition of viral replication. The data set is classed as functional, organism-based. As to conditions: Human immunodeficiency virus 1, HeLa. A digest of the protocol:
as §1

The subject of data set [9] is Human immunodeficiency virus 1. Kind of data set: Ratio of IC50 for HIV1 harboring reverse transcriptase M184V mutant infected in human HeLa P4/R5 cells to wild type HIV1 infected in human HeLa P4/R5 cells. The data set is classed as functional. A digest of the protocol: as §1
For data set [10], the system named is HepG2. In words: Mitochondrial toxicity in human HepG2 cells assessed as percent mitochondrial DNA production at 10 uM after 14 days by real-time PCR relative to control. In kind it is cell-based. As to conditions: hepg2, 336 h. The gist of the method:
as §2

Data set [11] deals with Human immunodeficiency virus 1. In words: Antiviral activity against HIV1 infected in human PBMC assessed as inhibition of viral replication. The data set is classed as functional, organism-based. The gist of the method:
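PBMC from healthy seronegative donors, isolated on a Ficoll-Hypaque gradient and stimulated with PHA for 2-3 days before infection. At least three independent experiments.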

For data set [12], the system named is Human immunodeficiency virus 1. Kind of data set: Antiviral activity against HIV1 infected in human MT2 cells assessed as inhibition of viral replication. In kind it is functional, organism-based. As to conditions: Human immunodeficiency virus 1, MT2.
For data set [13], the system named is HepG2. Kind of data set: Mitochondrial toxicity in human HepG2 cells assessed as percent lactic acid production at 10 uM after 14 days by real-time PCR relative to beta-actin DNA. The data set is classed as cell-based. The settings on record: hepg2, 336 h. A digest of the protocol:
(§3)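 HepG2 cells cultured 14 days with 10 or 100 μM NRTI. Lactic acid quantified with a D-/L-lactic acid enzymatic test kit and expressed relative to β-actin DNA and to untreated control.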

Data set [14] deals with HepG2. Kind of data set: Mitochondrial toxicity in human HepG2 cells assessed as percent mitochondrial DNA production at 100 uM after 14 days by real-time PCR relative to control. In kind it is cell-based. As to conditions: hepg2, 336 h. The gist of the method: as §2
In data set [15] the test system is HepG2. In words: Mitochondrial toxicity in human HepG2 cells assessed as percent lactic acid production at 100 uM after 14 days by real-time PCR relative to beta-actin DNA. The data set is classed as cell-based. As to conditions: hepg2, 336 h. A digest of the protocol: as §3

For the compound `Nc1ccn([C@@H]2CS[C@H](CO)O2)c(=O)n1` [LAMIVUDINE], the IC50 is above 60 µM in data set [1]; 0.78 µM in [4]; 60.5 µM in data set [8]; 0.03 µM in [11]; 0.6 µM in [12]. Besides, the inhibition at 336 h, 10 µM in the data set on mitochondrial DNA [2] and in the data set with beta-actin DNA [6] was below 1% each time. For the same compound, the inhibition at 336 h, 100 µM in the data set with beta-actin DNA [3] is 94.3%; in the data set with mitochondrial DNA [5], 100%. The “Ratio IC50” value is recorded as 77 in [7] and above 75 in data set [9]. Besides, the Activity with HepG2 [10] came out at 119%; in the data set on HepG2 [13], 105%; with HepG2 [14], 0.6%; in the data set on HepG2 [15], 416%.

For orientation: IC50 means the concentration at which inhibition is half-maximal. By inhibition is commonly meant the percentage by which the read-out fell short of the control.
